Source: ChEMBL document CHEMBL4706590, “Design and characterization of cereblon-mediated androgen receptor proteolysis-targeting chimeras” (Eur J Med Chem, 2020)

System: VCaP
Experiment: Antiproliferative activity against human VCaP cells assessed as reduction in cell viability after 6 days by CellTiter-Glo assay
Type: functional
Settings: 144 h, time 6 day
Procedure, shortened: (§1)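 LNCaP seeded at 1.5 × 10³ and VCaP at 4 × 10³ cells per well in 96-well plates. Cells grown in IMDM with 10% FBS and antibiotic-antimycotic at 37 °C, 5% CO2, with DMSO as vehicle. IC50 from nonlinear regression of log(inhibitor) versus response.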

Compound | CC50 [nM]
CC1(C)[C@H](NC(=O)c2ccc(N3CCN(C4CC5(CCN(C(=O)COc6ccc7nnn(C8CCC(=O)NC8=O)c(=O)c7c6)CC5)C4)CC3)cc2)C(C)(C)[C@H]1Oc1ccc(C#N)c(Cl)c1 (stereo partly drawn) | 76
CC1(C)[C@H](NC(=O)c2ccc(N3CCN(C4CC5(CCN(c6ccc7nnn(C8CCC(=O)NC8=O)c(=O)c7c6)CC5)C4)CC3)cc2)C(C)(C)[C@H]1Oc1ccc(C#N)c(Cl)c1 (stereo partly drawn) | 113
CC1(C)[C@H](NC(=O)c2ccc(N3CCN(CCC4CCN(C(=O)C5CN(c6ccc7nnn(C8CCC(=O)NC8=O)c(=O)c7c6)C5)CC4)CC3)cc2)C(C)(C)[C@H]1Oc1ccc(C#N)c(Cl)c1 (stereo partly drawn) | 37
CC1(C)[C@H](NC(=O)c2ccc(N3CCN(C4CC5(CCN(C(=O)CNc6ccc7nnn(C8CCC(=O)NC8=O)c(=O)c7c6)CC5)C4)CC3)cc2)C(C)(C)[C@H]1Oc1ccc(C#N)c(Cl)c1 (stereo partly drawn) | 54
CC1(C)[C@H](NC(=O)c2ccc(N3CCN(CCC4CCN(c5cccc6nnn(C7CCC(=O)NC7=O)c(=O)c56)CC4)CC3)cc2)C(C)(C)[C@H]1Oc1ccc(C#N)c(Cl)c1 (stereo partly drawn) | 1580

System: LNCaP
Experiment: Antiproliferative activity against human LNCaP cells assessed as reduction in cell viability after 6 days by CellTiter-Glo assay
Type: functional
Settings: 144 h, time 6 day
Procedure, shortened: as §1

Compound | CC50 [nM]
CC1(C)[C@H](NC(=O)c2ccc(N3CCN(C4CC5(CCN(C(=O)COc6ccc7nnn(C8CCC(=O)NC8=O)c(=O)c7c6)CC5)C4)CC3)cc2)C(C)(C)[C@H]1Oc1ccc(C#N)c(Cl)c1 (stereo partly drawn) | 196
CC1(C)[C@H](NC(=O)c2ccc(N3CCN(C4CC5(CCN(c6ccc7nnn(C8CCC(=O)NC8=O)c(=O)c7c6)CC5)C4)CC3)cc2)C(C)(C)[C@H]1Oc1ccc(C#N)c(Cl)c1 (stereo partly drawn) | 214
CC1(C)[C@H](NC(=O)c2ccc(N3CCN(CCC4CCN(C(=O)C5CN(c6ccc7nnn(C8CCC(=O)NC8=O)c(=O)c7c6)C5)CC4)CC3)cc2)C(C)(C)[C@H]1Oc1ccc(C#N)c(Cl)c1 (stereo partly drawn) | 538
CC1(C)[C@H](NC(=O)c2ccc(N3CCN(C4CC5(CCN(C(=O)CNc6ccc7nnn(C8CCC(=O)NC8=O)c(=O)c7c6)CC5)C4)CC3)cc2)C(C)(C)[C@H]1Oc1ccc(C#N)c(Cl)c1 (stereo partly drawn) | 208
CC1(C)[C@H](NC(=O)c2ccc(N3CCN(CCC4CCN(c5cccc6nnn(C7CCC(=O)NC7=O)c(=O)c56)CC4)CC3)cc2)C(C)(C)[C@H]1Oc1ccc(C#N)c(Cl)c1 (stereo partly drawn) | > 10000

Molecular target: T1, Protein cereblon/Androgen receptor (Homo sapiens, UniProt P10275+Q96SW2)
Experiment: Protac activity at CRBN/AR in human LNCaP cells assessed as AR degradation at 0.1 uM by western blotting analysis relative to control
Type: cell-based
Settings: not given
Procedure, shortened: (§2)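 LNCaP (IMDM) or 22RV1 (RPMI 1640) cells with 10% FBS at 37 °C, 5% CO2, treated with DMSO vehicle as control. Cells lysed in RIPA buffer (50 mM Tris-HCl pH 7.5, 150 mM NaCl, 1% Triton X-100, 0.1% SDS, 0.5% deoxycholate, protease inhibitors). Protein quantified by Bradford assay. Immunoblotted for AR with tubulin as loading control, HRP chemiluminescence detection.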

T1 sequence (P10275 whole entry, looked up): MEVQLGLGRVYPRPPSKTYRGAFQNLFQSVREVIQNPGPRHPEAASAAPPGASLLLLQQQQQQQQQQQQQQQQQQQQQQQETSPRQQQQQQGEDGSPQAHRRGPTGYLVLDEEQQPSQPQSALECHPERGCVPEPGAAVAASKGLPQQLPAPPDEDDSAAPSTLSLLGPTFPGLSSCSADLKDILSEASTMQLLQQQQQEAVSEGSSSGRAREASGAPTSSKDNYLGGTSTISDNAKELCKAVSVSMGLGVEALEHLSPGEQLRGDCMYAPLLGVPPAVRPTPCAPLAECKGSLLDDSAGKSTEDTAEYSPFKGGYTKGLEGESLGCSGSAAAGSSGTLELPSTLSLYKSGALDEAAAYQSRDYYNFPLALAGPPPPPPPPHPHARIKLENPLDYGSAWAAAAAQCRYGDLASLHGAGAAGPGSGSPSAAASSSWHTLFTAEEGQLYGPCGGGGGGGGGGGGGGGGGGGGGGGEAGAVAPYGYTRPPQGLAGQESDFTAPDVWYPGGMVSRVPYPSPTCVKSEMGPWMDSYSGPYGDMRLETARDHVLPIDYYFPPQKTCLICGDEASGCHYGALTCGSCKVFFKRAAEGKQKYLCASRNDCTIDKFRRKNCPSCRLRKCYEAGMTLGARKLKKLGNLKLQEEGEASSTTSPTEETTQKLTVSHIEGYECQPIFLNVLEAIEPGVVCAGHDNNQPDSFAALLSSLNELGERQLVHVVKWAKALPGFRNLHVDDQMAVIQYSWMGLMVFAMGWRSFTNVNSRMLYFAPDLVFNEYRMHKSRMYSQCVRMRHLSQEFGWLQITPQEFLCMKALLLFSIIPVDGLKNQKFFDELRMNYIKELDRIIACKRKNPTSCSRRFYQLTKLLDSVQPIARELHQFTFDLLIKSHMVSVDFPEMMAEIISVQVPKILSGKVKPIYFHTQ
T1 sequence (Q96SW2 whole entry, looked up): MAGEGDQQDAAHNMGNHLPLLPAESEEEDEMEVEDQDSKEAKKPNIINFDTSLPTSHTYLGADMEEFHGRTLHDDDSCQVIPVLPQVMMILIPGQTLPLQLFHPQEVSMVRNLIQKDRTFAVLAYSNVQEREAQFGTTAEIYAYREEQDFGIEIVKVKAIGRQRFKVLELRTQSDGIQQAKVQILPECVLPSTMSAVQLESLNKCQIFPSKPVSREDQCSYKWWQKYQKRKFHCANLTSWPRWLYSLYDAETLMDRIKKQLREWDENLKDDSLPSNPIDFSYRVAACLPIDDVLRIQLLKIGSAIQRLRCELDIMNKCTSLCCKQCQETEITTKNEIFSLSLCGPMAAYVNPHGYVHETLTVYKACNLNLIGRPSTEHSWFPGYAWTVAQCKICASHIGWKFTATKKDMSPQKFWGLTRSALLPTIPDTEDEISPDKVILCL

Compound | Activity [%]
CC1(C)[C@H](NC(=O)c2ccc(N3CCN(CCC4CCN(C(=O)C5CN(c6ccc7nnn(C8CCC(=O)NC8=O)c(=O)c7c6)C5)CC4)CC3)cc2)C(C)(C)[C@H]1Oc1ccc(C#N)c(Cl)c1 (stereo partly drawn) | 74
CC1(C)[C@H](NC(=O)c2ccc(N3CCN(CCC4CCN(c5cccc6nnn(C7CCC(=O)NC7=O)c(=O)c56)CC4)CC3)cc2)C(C)(C)[C@H]1Oc1ccc(C#N)c(Cl)c1 (stereo partly drawn) | 0

Next, values leading:

Activity [%] | Compound
60 | CC1(C)[C@H](NC(=O)c2ccc(N3CCN(C4CC5(CCN(C(=O)COc6ccc7nnn(C8CCC(=O)NC8=O)c(=O)c7c6)CC5)C4)CC3)cc2)C(C)(C)[C@H]1Oc1ccc(C#N)c(Cl)c1 (stereo partly drawn)
15 | CC1(C)[C@H](NC(=O)c2ccc(N3CCN(C4CC5(CCN(c6ccc7nnn(C8CCC(=O)NC8=O)c(=O)c7c6)CC5)C4)CC3)cc2)C(C)(C)[C@H]1Oc1ccc(C#N)c(Cl)c1 (stereo partly drawn)
61 | CC1(C)[C@H](NC(=O)c2ccc(N3CCN(C4CC5(CCN(C(=O)CNc6ccc7nnn(C8CCC(=O)NC8=O)c(=O)c7c6)CC5)C4)CC3)cc2)C(C)(C)[C@H]1Oc1ccc(C#N)c(Cl)c1 (stereo partly drawn)

System: not listed separately
Experiment: Metabolic stability in mouse liver microsomes assessed as compound remaining at 1 uM after 30 mins in presence of NADPH-regenerating system
Type: ADME, Microsome
Settings: read-out: Stabilty
Procedure, shortened: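 Mouse liver microsomes at 0.5 mg protein/mL in 100 mM PBS, pH 7.4. Reaction started with NADPH-regenerating solution (1.3 mM NADP+, 3.3 mM glucose-6-phosphate, 0.4 U/mL G6PDH, 3.3 mM MgCl2). Incubated 30 min at 37 °C, stopped with ice-cold acetonitrile, centrifuged. Percent remaining reported as mean ± SD, n = 3.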

remaining at 0.5 h, 1 µM [%] | Compound
62.8 | CC1(C)[C@H](NC(=O)c2ccc(N3CCN(C4CC5(CCN(C(=O)COc6ccc7nnn(C8CCC(=O)NC8=O)c(=O)c7c6)CC5)C4)CC3)cc2)C(C)(C)[C@H]1Oc1ccc(C#N)c(Cl)c1 (stereo partly drawn)
92.9 | CC1(C)[C@H](NC(=O)c2ccc(N3CCN(CCC4CCN(C(=O)C5CN(c6ccc7nnn(C8CCC(=O)NC8=O)c(=O)c7c6)C5)CC4)CC3)cc2)C(C)(C)[C@H]1Oc1ccc(C#N)c(Cl)c1 (stereo partly drawn)
85.5 | CC1(C)[C@H](NC(=O)c2ccc(N3CCN(C4CC5(CCN(C(=O)CNc6ccc7nnn(C8CCC(=O)NC8=O)c(=O)c7c6)CC5)C4)CC3)cc2)C(C)(C)[C@H]1Oc1ccc(C#N)c(Cl)c1 (stereo partly drawn)

Molecular target: T1, Protein cereblon/Androgen receptor
Experiment: Protac activity at CRBN/AR in human LNCaP cells assessed as AR degradation at 1 uM by Western blotting analysis relative to control
Type: cell-based
Settings: not given
Procedure, shortened: as §2

Compound | Activity [%]
CC1(C)[C@H](NC(=O)c2ccc(N3CCN(CCC4CCN(C(=O)C5CN(c6ccc7nnn(C8CCC(=O)NC8=O)c(=O)c7c6)C5)CC4)CC3)cc2)C(C)(C)[C@H]1Oc1ccc(C#N)c(Cl)c1 (stereo partly drawn) | 84
CC1(C)[C@H](NC(=O)c2ccc(N3CCN(CCC4CCN(c5cccc6nnn(C7CCC(=O)NC7=O)c(=O)c56)CC4)CC3)cc2)C(C)(C)[C@H]1Oc1ccc(C#N)c(Cl)c1 (stereo partly drawn) | 31

Results, then the compound that gave them:

Activity [%] | Compound
77 | CC1(C)[C@H](NC(=O)c2ccc(N3CCN(C4CC5(CCN(C(=O)COc6ccc7nnn(C8CCC(=O)NC8=O)c(=O)c7c6)CC5)C4)CC3)cc2)C(C)(C)[C@H]1Oc1ccc(C#N)c(Cl)c1 (stereo partly drawn)
95 | CC1(C)[C@H](NC(=O)c2ccc(N3CCN(C4CC5(CCN(c6ccc7nnn(C8CCC(=O)NC8=O)c(=O)c7c6)CC5)C4)CC3)cc2)C(C)(C)[C@H]1Oc1ccc(C#N)c(Cl)c1 (stereo partly drawn)
77 | CC1(C)[C@H](NC(=O)c2ccc(N3CCN(C4CC5(CCN(C(=O)CNc6ccc7nnn(C8CCC(=O)NC8=O)c(=O)c7c6)CC5)C4)CC3)cc2)C(C)(C)[C@H]1Oc1ccc(C#N)c(Cl)c1 (stereo partly drawn)

Molecular target: T1, Protein cereblon/Androgen receptor
Experiment: Protac activity at CRBN/AR in human LNCaP cells assessed as AR degradation at 10 uM by Western blotting analysis relative to control
Type: cell-based
Settings: not given
Procedure, shortened: as §2

Compound | Activity [%]
CC1(C)[C@H](NC(=O)c2ccc(N3CCN(CCC4CCN(C(=O)C5CN(c6ccc7nnn(C8CCC(=O)NC8=O)c(=O)c7c6)C5)CC4)CC3)cc2)C(C)(C)[C@H]1Oc1ccc(C#N)c(Cl)c1 (stereo partly drawn) | 96
CC1(C)[C@H](NC(=O)c2ccc(N3CCN(CCC4CCN(c5cccc6nnn(C7CCC(=O)NC7=O)c(=O)c56)CC4)CC3)cc2)C(C)(C)[C@H]1Oc1ccc(C#N)c(Cl)c1 (stereo partly drawn) | 90

The remaining lines, values ahead:

Activity [%] | Compound
79 | CC1(C)[C@H](NC(=O)c2ccc(N3CCN(C4CC5(CCN(C(=O)COc6ccc7nnn(C8CCC(=O)NC8=O)c(=O)c7c6)CC5)C4)CC3)cc2)C(C)(C)[C@H]1Oc1ccc(C#N)c(Cl)c1 (stereo partly drawn)
81 | CC1(C)[C@H](NC(=O)c2ccc(N3CCN(C4CC5(CCN(c6ccc7nnn(C8CCC(=O)NC8=O)c(=O)c7c6)CC5)C4)CC3)cc2)C(C)(C)[C@H]1Oc1ccc(C#N)c(Cl)c1 (stereo partly drawn)
39 | CC1(C)[C@H](NC(=O)c2ccc(N3CCN(C4CC5(CCN(C(=O)CNc6ccc7nnn(C8CCC(=O)NC8=O)c(=O)c7c6)CC5)C4)CC3)cc2)C(C)(C)[C@H]1Oc1ccc(C#N)c(Cl)c1 (stereo partly drawn)
